Hits are enriched below; roughly 5.1% of the tested compounds scored in any of these assays.
STAT1 act = STAT1 signaling activation; AID 932; NIH 3T3 STAT1-luciferase reporter, IFN-gamma, luminescence; 100% = IFN-gamma alone, no compound; activation (% of control), % at 5.5 µM; 200,000 compounds, 2.6% hits;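 active means activation above the screen-wide mean activation plus 3 SD, cut at about 130% in these data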;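 further: raw ratio to IFN-gamma control signal so 100% means no change and 0% no light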
STAT1 inh = inhibitors of IFN-gamma induced STAT1 signaling; NIH 3T3 STAT1-luciferase reporter, luminescence; 200,000 compounds, 0.35% hits; inhibition, % at 5.5 µM;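 active means inhibition above a set limit, the mean inhibition across all tested compounds plus 3 SD, cut at about 34% in these data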;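 further: 0% = IFN-gamma with DMSO and 100% = IFN-gamma with 300 µM nifuroxazide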
STAT3 inh = reduces IL-6 driven STAT3 reporter signal; U3A cells, IL-6 STAT3-luciferase reporter, luminescence; host cell line lacks STAT1; inhibition, % at 5.5 µM; 190,000 compounds, 0.89% hits;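 active means inhibition above the mean inhibition across all screened compounds plus 3 SD, cut at about 44% in these data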;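 further: 0% = DMSO only wells and 100% = 100 µM nifuroxazide control wells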
APP 5'UTR act = activates APP 5'UTR luciferase reporter; 190,000 compounds, 1% hits; activation, % at 2 µM; AID 1276; SH-SY5Y APP 5'UTR luciferase reporter, luminescence; zero percent = DMSO vehicle wells;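 active means activation above a set limit, based on mean plus 3 SD of controls, cut at about 140% in these data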
NF-kB expr up = raises NF-kB expression in human neuronal cells; fold change at 12.5 µM; AID 1239; NF-kB reporter expression; active compounds read high; 190,000 compounds, 1.6% hits; in the data active means fold change above about 3.3
STAT3 activator = STAT3 signaling activation | U3A cells, IL-6 STAT3-luciferase reporter, luminescence; 100% = signal with IL-6 EC80 alone | activation (% of control), % at 5.6 µM | 190,000 compounds, 0.91% hits;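 active means activation above the screen-wide mean of compound activation plus 3 SD, cut at about 130% in these data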;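 further: 0% = background luminescence of wells with medium and substrate only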
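Material: human U3A cells carrying STAT3-luciferase construct. Measured by: reporter luminescence signal. Timing: compound 1 h, then IL-6 6 h at 37 °C.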
* = called active by the depositor.

Screening Cc1cc(C(=O)c2cnc(/N=C/N(C)C)s2)c(F)cc1Cl returned STAT1 act 83, STAT1 inh 17, STAT3 inh 11, APP 5'UTR act -3, NF-kB expr up 1 and STAT3 activator 99.
For Cc1cc(O)ccc1N/C=C/c1onc(C)c1[N+](=O)[O-] the results were STAT1 act 135*, STAT1 inh -38, STAT3 inh 3, APP 5'UTR act 162*, NF-kB expr up 2.6 and STAT3 activator 104.
`O=C(OCc1nc2ccccc2s1)c1ccc(Br)o1` gave STAT1 act 107, STAT1 inh -8, STAT3 inh -20, APP 5'UTR act 22, NF-kB expr up 1.3 and STAT3 activator 120.
O=C(COc1ncnc2ccccc12)c1ccc(Cl)cc1 was read as STAT1 act 134*, STAT1 inh -38, STAT3 inh 13, APP 5'UTR act 30, NF-kB expr up 1.2 and STAT3 activator 96.
`O=C(Nc1scc(-c2ccc(F)cc2)c1C(=O)O)c1ccco1` gave STAT1 act 123, STAT1 inh -26, STAT3 inh 1, APP 5'UTR act 7, NF-kB expr up 1.6 and STAT3 activator 101.
For CCN=c1scc(-c2ccccc2)n1/N=C/c1ccccn1 the results were STAT1 act 170*, STAT1 inh -76, STAT3 inh 45*, APP 5'UTR act 166*, NF-kB expr up 3 and STAT3 activator 61.
For c1ccc(-c2noc(-c3cccc4ccccc34)n2)nc1 the results were STAT1 act 107, STAT1 inh 0, STAT3 inh 11, APP 5'UTR act 81, NF-kB expr up 2.5 and STAT3 activator 94.
For C/C(=N\NC(=O)c1ccccc1)c1cccc(Br)c1 the results were STAT1 act 117, STAT1 inh -20, STAT3 inh 18, APP 5'UTR act 62, NF-kB expr up 1.8 and STAT3 activator 88.
CCCn1c(=O)c2ccccc2n2c(SCCOc3ccc(Cl)cc3)nnc12 was read as STAT1 act 96, STAT1 inh 2, STAT3 inh 10, APP 5'UTR act 22, NF-kB expr up 1.1 and STAT3 activator 95.
CC(=O)c1ccc(N/C=C\C(=O)c2ccc(C)cc2)cc1 was read as STAT1 act 148*, STAT1 inh -54, STAT3 inh 10, APP 5'UTR act 127, NF-kB expr up 1 and STAT3 activator 94.
`COc1ccccc1C(=O)Nc1ccc2c3c(cccc13)CC2` gave STAT1 act 132*, STAT1 inh -36, STAT3 inh -2, APP 5'UTR act 48, NF-kB expr up 1.5 and STAT3 activator 99.
Screening O=C(NC1=NCCS1)c1cc(-c2ccc(-c3ccccc3)cc2)nc2ccccc12 returned STAT1 act 135*, STAT1 inh -39, STAT3 inh -11, APP 5'UTR act 67, NF-kB expr up 1.3 and STAT3 activator 105.
For O=C(CCC1CCCN(C(=O)C2=CCCC2)C1)N1CCN(c2ccccn2)CC1 (stereo not drawn) the results were STAT1 act 86, STAT1 inh 14, STAT3 inh 18, APP 5'UTR act -20, NF-kB expr up 1.1 and STAT3 activator 87.
COc1ccc(NC(=O)CN2C(=O)c3ccccc3Sc3ccc(C(=O)N4CCOCC4)cc32)c(OC)c1 was read as STAT1 act 107, STAT1 inh -8, STAT3 inh -13, APP 5'UTR act 11, NF-kB expr up 0.55 and STAT3 activator 113.
`COCCNC(=O)COc1cccc(Oc2ccccc2)c1` gave STAT1 act 96, STAT1 inh 5, STAT3 inh -7, APP 5'UTR act 2, NF-kB expr up 1.2 and STAT3 activator 108.
NC1=NCc2ccccc21 was read as STAT1 act 103, STAT1 inh -3, STAT3 inh 8, APP 5'UTR act 6, NF-kB expr up 1.2 and STAT3 activator 101.
`COc1cccc(-c2nnc(NC(=O)C(C)C)o2)c1` gave STAT1 act 102, STAT1 inh -3, STAT3 inh 14, APP 5'UTR act -1, NF-kB expr up 1.2 and STAT3 activator 95.
`CC1CCCN(C(=S)Nc2ccc(Nc3ccccc3)cc2)C1` (stereo not drawn) gave STAT1 act 136*, STAT1 inh -41, STAT3 inh 7, APP 5'UTR act 80, NF-kB expr up 1.9 and STAT3 activator 98.
`COc1cccc(Oc2nnnn2-c2ccccc2)c1` gave STAT1 act 131*, STAT1 inh -34, STAT3 inh 2, APP 5'UTR act 25, NF-kB expr up 2 and STAT3 activator 101.
Screening CCN(CC)c1ccc(-c2nn3c(-c4ccccc4OC)nnc3s2)cc1 returned STAT1 act 118, STAT1 inh -19, STAT3 inh -38, APP 5'UTR act -94, NF-kB expr up 1.7 and STAT3 activator 136*.
COc1cc(OC)cc(-c2nc(-c3ccc(Br)cc3)no2)c1 was read as STAT1 act 101, STAT1 inh -1, STAT3 inh 13, APP 5'UTR act -5, NF-kB expr up 1.8 and STAT3 activator 91.
For COc1ccc2[nH]c(C)c(CCNC(=S)Nc3cccc(C)c3)c2c1 the results were STAT1 act 106, STAT1 inh -7, STAT3 inh 10, APP 5'UTR act -20, NF-kB expr up 0.78 and STAT3 activator 91.
For Cc1ccccc1CSc1nnc(C)n1N the results were STAT1 act 101, STAT1 inh -1, STAT3 inh -6, APP 5'UTR act -15, NF-kB expr up 1.4 and STAT3 activator 108.
Screening COc1cccc(-c2cc(C(=O)NC3CCCC3)no2)c1 returned STAT1 act 144*, STAT1 inh -50, STAT3 inh 15, APP 5'UTR act 18, NF-kB expr up 4.9* and STAT3 activator 89.
COCCNC(=S)N/N=C(\C)c1cc2ccccc2o1 was read as STAT1 act 94, STAT1 inh 7, STAT3 inh 8, APP 5'UTR act 4, NF-kB expr up 1.1 and STAT3 activator 92.
COc1ccc(-c2csc(N3CCC(c4ccccc4)C3)n2)cc1 (stereo not drawn) was read as STAT1 act 104, STAT1 inh -5, STAT3 inh 12, APP 5'UTR act 0, NF-kB expr up 1.9 and STAT3 activator 90.
Screening c1ccc(OCc2nc3ccccc3s2)cc1 returned STAT1 act 141*, STAT1 inh -45, STAT3 inh -6, APP 5'UTR act 126, NF-kB expr up 4.3* and STAT3 activator 109.
CCCN1CCc2c(sc(NC(=S)NC(=O)c3ccccc3)c2C#N)C1 was read as STAT1 act 116, STAT1 inh -20, STAT3 inh -7, APP 5'UTR act 36, NF-kB expr up 0.85 and STAT3 activator 112.
Cc1ccc(Cc2cnc(NC(=O)C3CCCO3)s2)cc1 (stereo not drawn) was read as STAT1 act 135*, STAT1 inh -39, STAT3 inh -2, APP 5'UTR act 145*, NF-kB expr up 4.5* and STAT3 activator 102.
